{
  "source": "paper PMC12783166",
  "about": "(Clinical Pharmacokinetics, 2025)",
  "key": {"[1]": {"assay": "Phase 1 population PK model", "type": "in vivo, human", "conditions": "Phase 1 Model"}, "[2]": {"assay": "Phase 2 population PK model", "type": "in vivo, human", "conditions": "Phase 2 Model"}, "[3]": {"assay": "Phase 3 population PK model", "type": "in vivo, human", "method_in_brief": "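Nonlinear mixed-effects model fitted by FOCE with interaction to pooled plasma and dried-blood-spot LC-MS/MS concentrations from 12 phase 1, 1 phase 2b/3 and 1 phase 3 study (healthy participants and migraine patients, single/multiple oral doses). Plasma LLOQ 0.1 or 1.0 ng/mL, DBS 2.5 ng/mL. Below-LLOQ samples and |CWRES| > 6 excluded. Log-normal IIV. Covariates added stepwise (ΔOFV 6.63, P < 0.01).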"}, "[4]": {"test_system": "cytochrome P450 3A4 (CYP3A4)", "conditions": "cited from earlier work"}, "[5]": {"test_system": "OATP1B3", "conditions": "cited from earlier work"}, "[6]": {"conditions": "Phase 3 Model, fractional covariate effect"}, "[7]": {"conditions": "Phase 3 Model, multiple rifampin doses and a single atogepant dose"}, "[8]": {"conditions": "Phase 3 Model, proportional residual error"}, "[9]": {"conditions": "Phase 3 Model, single-dose atogepant and single-dose rifampin"}},
  "note": "Several values for one entry are separate records, joined by “and”; a condition that tells them apart may be missing. Equal values may be shown once.",
  "data": [
    {"compound": "C[C@@H]1[C@H](c2c(F)ccc(F)c2F)C[C@H](NC(=O)c2cnc3c(c2)C[C@@]2(C3)C(=O)Nc3ncccc32)C(=O)N1CC(F)(F)F", "note": "[atogepant, Atogepant]", "values": [
      {"measurement": "Famotidine pre-treatment on Frel", "setting": "[1]; fractional covariate effect", "value": "−0.15"},
      {"measurement": "Famotidine pre-treatment on ka", "setting": "[1]; fractional covariate effect", "value": "−0.51"},
      {"measurement": "Formulation 2 tablet effect on ka", "setting": "[1]; fractional covariate effect", "value": "−0.44"},
      {"measurement": "Formulation 2 tablet on Frel", "setting": "[1]; fractional covariate effect", "value": "−0.17"},
      {"measurement": "Formulation 4 tablet effect on ka", "setting": "[1]; fractional covariate effect", "value": "−0.42"},
      {"measurement": "Oral solution on Frel", "setting": "[1]; fractional covariate effect", "value": "−0.67"},
      {"measurement": "Absorption rate constant [ka (/h)]", "setting": "[1]; healthy participants", "value": 2.44, "unit": "h⁻¹"},
      {"measurement": "Apparent clearance healthy participants [CL/F (L/h)]", "setting": "[1]; healthy participants", "value": 19.82, "unit": "L/h"},
      {"measurement": "Lag time [ALAG (h)]", "setting": "[1]; healthy participants", "value": 0.30, "unit": "h"},
      {"measurement": "Exponential dose effect on ka", "setting": "[1]; power exponent", "value": "−0.41"},
      {"measurement": "σprop", "setting": "[1]; proportional residual error", "value": 0.12},
      {"measurement": "ω^2CL/F", "setting": "[1]; variance of IIV", "value": 0.151},
      {"measurement": "ω^2Q/F", "setting": "[1]; variance of IIV", "value": 0.197},
      {"measurement": "ω^2V1/F", "setting": "[1]; variance of IIV", "value": 0.136},
      {"measurement": "ω^2V2/F", "setting": "[1]; variance of IIV", "value": 0.422},
      {"measurement": "ω^2ka", "setting": "[1]; variance of IIV", "value": 0.537},
      {"measurement": "Blood-plasma ratio", "setting": "[2]", "value": 0.567},
      {"measurement": "Lag time [ALAG (h)]", "setting": "[2]", "value": 0.298, "unit": "h"},
      {"measurement": "Effect of solution on ALAG", "setting": "[2]; fractional covariate effect", "value": "−0.191"},
      {"measurement": "Effect of solution on Frel", "setting": "[2]; fractional covariate effect", "value": "−0.547"},
      {"measurement": "Apparent clearance healthy participants [CL/F (L/h)]", "setting": "[2]; healthy participants", "value": 18.2, "unit": "L/h"},
      {"measurement": "Absorption rate constant [ka (/h)]", "setting": "[2]; healthy participants and EM patients", "value": 1.31, "unit": "h⁻¹"},
      {"measurement": "Apparent clearance patients [CL/F (L/h)]", "setting": "[2]; patients", "value": 18.2, "unit": "L/h"},
      {"measurement": "Exponential effect of dose on Frel", "setting": "[2]; power exponent", "value": 0.163},
      {"measurement": "Exponential effect of dose on ka", "setting": "[2]; power exponent", "value": "−0.252"},
      {"measurement": "σprop", "setting": "[2]; proportional residual error", "value": 0.339},
      {"measurement": "σprop (study CGP-MD-01)", "setting": "[2]; proportional residual error", "value": 0.572},
      {"measurement": "σprop (study CGP-PK-02)", "setting": "[2]; proportional residual error", "value": 0.252},
      {"measurement": "ω^2CL/F", "setting": "[2]; variance of IIV", "value": 0.0724},
      {"measurement": "ω^2Q/F", "setting": "[2]; variance of IIV", "value": 0.550},
      {"measurement": "ω^2ka", "setting": "[2]; variance of IIV", "value": 0.683},
      {"measurement": "ω^2IOVFrel", "setting": "[2]; variance of IOV", "value": 0.228},
      {"measurement": "Blood concentrations as percentage of those in plasma", "setting": "[3]; Phase 3 Model", "value": 57.3, "unit": "%"},
      {"measurement": "Blood-plasma ratio", "setting": "[3]; Phase 3 Model", "value": 0.573},
      {"measurement": "Effect of concomitant statins on CL/F and Frel", "setting": "[3]; Phase 3 Model", "value": "not found to have a significant effect"},
      {"measurement": "Fraction zero-order absorption (Fk0)", "setting": "[3]; Phase 3 Model", "value": 0.693},
      {"measurement": "Frel at the 60-mg dose compared with the 10-mg dose", "setting": "[3]; Phase 3 Model", "value": "approximately 1.24 fold"},
      {"measurement": "Higher Frel with coadministration of itraconazole", "setting": "[3]; Phase 3 Model", "value": 1.95, "unit": "fold"},
      {"measurement": "IIV on CL/F", "setting": "[3]; Phase 3 Model", "value": 15.6, "unit": "% CV"},
      {"measurement": "IIV on Frel", "setting": "[3]; Phase 3 Model", "value": 48.4, "unit": "% CV"},
      {"measurement": "IIV on Q/F", "setting": "[3]; Phase 3 Model", "value": 68.6, "unit": "% CV"},
      {"measurement": "IIV on Tk0", "setting": "[3]; Phase 3 Model", "value": 40.4, "unit": "% CV"},
      {"measurement": "IIV on V2/F", "setting": "[3]; Phase 3 Model", "value": 77.5, "unit": "% CV"},
      {"measurement": "IOV on Frel", "setting": "[3]; Phase 3 Model", "value": 19.3, "unit": "% CV"},
      {"measurement": "Duration zero-order absorption [Tk0 (h)]", "setting": "[3]; Phase 3 Model, 60 mg reference dose", "value": 0.908, "unit": "h"},
      {"measurement": "Residual variability error term", "setting": "[3]; Phase 3 Model, CGP-PK-02", "value": 22.8, "unit": "% CV"},
      {"measurement": "Residual variability error term", "setting": "[3]; Phase 3 Model, EM phase 2b/3 study", "value": 58.5, "unit": "% CV"},
      {"measurement": "Lower CL/F with coadministration of quinidine", "setting": "[3]; Phase 3 Model, P-gp inhibitor", "value": 28.5, "unit": "%"},
      {"measurement": "Residual variability error term", "setting": "[3]; Phase 3 Model, all phase 1 studies except CGP-PK-02", "value": 30.7, "unit": "% CV"},
      {"measurement": "CovQ/F,V2/F", "setting": "[3]; Phase 3 Model, covariance of IIV", "value": 0.422},
      {"measurement": "Food effect on ALAG", "setting": "[3]; [6]", "value": 0.672},
      {"measurement": "Itraconazole effect on Frel", "setting": "[3]; [6]", "value": 0.949},
      {"measurement": "Rifampin effect on Frel after first dose", "setting": "[3]; [6]", "value": 1.42},
      {"measurement": "Rifampin effect on Frel following multiple doses", "setting": "[3]; [6]", "value": "−0.248"},
      {"measurement": "Apparent clearance healthy participants [CL/F (L/h)]", "setting": "[3]; Phase 3 Model, healthy participants", "value": 22.9, "unit": "L/h"},
      {"measurement": "Absorption lag time following a high-fat meal", "setting": "[3]; Phase 3 Model, high-fat meal", "value": 0.46, "unit": "h"},
      {"measurement": "Decrease of Frel with multiple rifampin doses", "setting": "[3]; [7]", "value": 24.8, "unit": "%"},
      {"measurement": "Increase of CL/F with multiple rifampin doses", "setting": "[3]; [7]", "value": 1.82, "unit": "fold"},
      {"measurement": "Apparent clearance patients [CL/F (L/h)]", "setting": "[3]; Phase 3 Model, patients with EM", "value": 17.4, "unit": "L/h"},
      {"measurement": "CL/F lower in patients than in healthy participants", "setting": "[3]; Phase 3 Model, patients with EM vs healthy participants", "value": 23.7, "unit": "%"},
      {"measurement": "Residual variability error term", "setting": "[3]; Phase 3 Model, phase 3 studies", "value": 49.1, "unit": "% CV"},
      {"measurement": "Exponential weight effect on V1/F", "setting": "[3]; Phase 3 Model, power exponent, body weight/76.8 kg", "value": 0.411},
      {"measurement": "Exponential dose effect on Frel", "setting": "[3]; Phase 3 Model, power exponent, dose/60 mg", "value": 0.119},
      {"measurement": "σprop", "setting": "[3]; [8]", "value": 0.307},
      {"measurement": "σprop (ADVANCE and PROGRESS studies)", "setting": "[3]; [8]", "value": 0.491},
      {"measurement": "σprop (study CGP-MD-01)", "setting": "[3]; [8]", "value": 0.585},
      {"measurement": "σprop (study CGP-PK-02)", "setting": "[3]; [8]", "value": 0.228},
      {"measurement": "Lower CL/F with severe hepatic impairment", "setting": "[3]; Phase 3 Model, relative to normal liver function or mild or moderate hepatic impairment", "value": 36.6, "unit": "%"},
      {"measurement": "Higher Frel with single-dose rifampin", "setting": "[3]; [9]", "value": 2.4, "unit": "fold"},
      {"measurement": "Lower CL/F with single-dose rifampin", "setting": "[3]; [9]", "value": "~ 13% and 12.8%"},
      {"measurement": "Lower CL/F with coadministration of itraconazole", "setting": "[3]; Phase 3 Model, strong CYP3A4 inhibitor", "value": 66.2, "unit": "%"},
      {"measurement": "ω^2CL/F", "setting": "[3]; Phase 3 Model, variance of IIV", "value": 0.0243},
      {"measurement": "ω^2Frel", "setting": "[3]; Phase 3 Model, variance of IIV", "value": 0.234},
      {"measurement": "ω^2Q/F", "setting": "[3]; Phase 3 Model, variance of IIV", "value": 0.471},
      {"measurement": "ω^2V2/F", "setting": "[3]; Phase 3 Model, variance of IIV", "value": 0.601},
      {"measurement": "ω^2tk0", "setting": "[3]; Phase 3 Model, variance of IIV", "value": 0.163},
      {"measurement": "ω^2IOVFrel", "setting": "[3]; Phase 3 Model, variance of IOV", "value": 0.0373},
      {"measurement": "Lag time [ALAG (h)]", "setting": "[3]; Phase 3 Model, without food", "value": 0.276, "unit": "h"},
      {"measurement": "Vd/F", "setting": "[3]; human, plasma, oral", "value": 86.1, "unit": "L"},
      {"measurement": "Metabolizing enzyme", "setting": "[4]", "value": "primarily metabolized by cytochrome P450 3A4 (CYP3A4)"},
      {"measurement": "Transporter substrate status", "setting": "[5]", "value": "substrate"}
    ]}
  ]
}
